The text below walks through data of ChEMBL document CHEMBL4028872, “Structure-Activity Relationship, Pharmacological Characterization, and Molecular Modeling of Noncompetitive Inhibitors of the Betaine/γ-Aminobutyric Acid Transporter 1 (BGT1)” (J Med Chem, 2017).

Test [1] concerns the target 5-hydroxytryptamine receptor 2B (Homo sapiens) (UniProt P41595). The test is described as follows: Displacement of [3H]LSD from human 5-HT2B receptor expressed in HEK cell membranes at 10 uM after 90 mins by scintillation counting method.
Test [2] addresses D(4) dopamine receptor (Homo sapiens) (UniProt P21917). The test can be described thus: Displacement of [3H]N-methylspiperone from human Dopamine receptor D4 receptor at 10 uM after 90 mins by scintillation counting method. (In general: Loss of bound radioactivity is the signal in a displacement assay; it reports binding, not function.)
Test [3] deals with Sodium- and chloride-dependent GABA transporter 1 (Homo sapiens, UniProt P30531). It is filed as cell-based.
Sodium- and chloride-dependent GABA transporter 1, sequence (P30531 whole entry): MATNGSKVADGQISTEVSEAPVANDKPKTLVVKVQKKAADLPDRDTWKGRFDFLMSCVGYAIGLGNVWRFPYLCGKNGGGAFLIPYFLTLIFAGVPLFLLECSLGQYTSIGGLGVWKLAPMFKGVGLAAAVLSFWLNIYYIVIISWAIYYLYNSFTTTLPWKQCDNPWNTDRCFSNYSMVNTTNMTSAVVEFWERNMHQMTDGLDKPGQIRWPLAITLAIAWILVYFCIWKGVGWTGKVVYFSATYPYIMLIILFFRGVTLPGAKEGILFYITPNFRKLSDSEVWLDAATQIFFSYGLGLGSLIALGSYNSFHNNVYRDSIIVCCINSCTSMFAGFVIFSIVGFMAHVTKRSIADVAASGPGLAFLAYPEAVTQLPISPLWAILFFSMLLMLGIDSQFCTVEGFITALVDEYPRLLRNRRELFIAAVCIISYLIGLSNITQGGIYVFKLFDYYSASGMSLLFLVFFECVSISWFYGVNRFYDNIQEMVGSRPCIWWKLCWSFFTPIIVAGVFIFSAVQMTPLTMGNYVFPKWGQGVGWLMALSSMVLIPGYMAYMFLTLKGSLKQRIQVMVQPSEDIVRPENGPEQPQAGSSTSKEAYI
In test [4] the target is Sodium- and chloride-dependent GABA transporter 3 (Homo sapiens, UniProt P48066, S468Y). The test is described as follows: Inhibition of human GAT3 S468Y mutant expresses in tsA201 cells assessed as reduction in [3H]GABA uptake after 3 mins by scintillation counting method. It is filed as cell-based. A digest of the protocol:
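Site-directed mutant transporters transiently transfected (PolyFect) into tsA201 cells, plated and used about 24 h later. Cells were washed with HBSS containing 20 mM HEPES, 1 mM CaCl2 and 1 mM MgCl2, pH 7.4. Uptake of 30 nM [3H]GABA was run with varied inhibitor concentrations for 3 min at 37 °C, then three ice-cold washes and scintillation counting. IC50 was taken from variable-slope sigmoidal fits. Triplicates, at least three independent experiments.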

The target in another test is T1, GABA transporter 2 (Mus musculus, UniProt P31651).
T1 sequence (P31651 whole entry): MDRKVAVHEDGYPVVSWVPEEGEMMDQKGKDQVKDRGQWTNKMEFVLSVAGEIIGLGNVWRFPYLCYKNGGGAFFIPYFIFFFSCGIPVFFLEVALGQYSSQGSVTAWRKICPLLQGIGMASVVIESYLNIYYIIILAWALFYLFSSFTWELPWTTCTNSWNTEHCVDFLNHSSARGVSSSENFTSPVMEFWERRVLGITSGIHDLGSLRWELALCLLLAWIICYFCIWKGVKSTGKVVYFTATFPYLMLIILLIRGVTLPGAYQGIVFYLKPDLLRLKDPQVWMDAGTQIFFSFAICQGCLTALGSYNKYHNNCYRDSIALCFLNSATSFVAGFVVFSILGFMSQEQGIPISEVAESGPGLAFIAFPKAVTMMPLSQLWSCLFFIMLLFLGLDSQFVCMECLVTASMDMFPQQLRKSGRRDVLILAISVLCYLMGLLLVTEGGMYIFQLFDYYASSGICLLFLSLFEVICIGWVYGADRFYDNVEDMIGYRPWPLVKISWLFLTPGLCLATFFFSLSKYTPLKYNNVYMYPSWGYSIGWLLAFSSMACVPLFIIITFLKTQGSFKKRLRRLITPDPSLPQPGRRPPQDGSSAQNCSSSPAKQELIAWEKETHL
The test can be described thus: Inhibition of mouse BGT1 expressed in HEK293 cells assessed as reduction in [3H]GABA uptake after 3 mins by scintillation counting method. The conditions noted are these: read-out: IC50. It is filed as cell-based. In outline:
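HEK293 lines stably expressing a single mouse GAT subtype, kept under blasticidin-S (5 µg/mL) selection. Cells were assayed about 24 h after plating with 30 nM [3H]GABA plus varying compound concentrations for 3 min at 37 °C in HBSS buffered with 20 mM HEPES (1 mM CaCl2, 1 mM MgCl2, pH 7.4). Cells were washed ice-cold and radioactivity counted. IC50 came from sigmoidal variable-slope fits.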

In test [5] the target is D(1A) dopamine receptor (Homo sapiens) (UniProt P21728). The test can be described thus: Displacement of [3H]SCH23390 from human Dopamine receptor D1 receptor expressed in HEKT cell membranes at 10 uM after 90 mins by scintillation counting method.
D(1A) dopamine receptor (Homo sapiens), sequence (P21728 whole entry): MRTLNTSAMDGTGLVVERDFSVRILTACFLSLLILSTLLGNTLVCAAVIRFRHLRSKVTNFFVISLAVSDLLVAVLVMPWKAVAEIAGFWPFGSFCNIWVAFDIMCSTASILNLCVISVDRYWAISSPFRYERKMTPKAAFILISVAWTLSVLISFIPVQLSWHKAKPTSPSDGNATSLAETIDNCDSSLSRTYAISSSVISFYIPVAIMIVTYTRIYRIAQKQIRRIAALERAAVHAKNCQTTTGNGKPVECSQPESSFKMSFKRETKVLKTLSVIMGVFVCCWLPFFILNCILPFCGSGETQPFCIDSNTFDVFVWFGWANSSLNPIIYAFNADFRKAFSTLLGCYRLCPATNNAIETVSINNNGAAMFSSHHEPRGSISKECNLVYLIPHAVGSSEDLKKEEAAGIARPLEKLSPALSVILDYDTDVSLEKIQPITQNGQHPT
Test [6] deals with Sodium- and chloride-dependent betaine transporter (Homo sapiens, UniProt P48065, Y453S). The test is described as follows: Inhibition of human BGT1 Y453S mutant expressed in tsA201 cells assessed as reduction in [3H]GABA uptake after 3 mins by scintillation counting method. It is filed as cell-based. In outline:
(§1)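 tsA201 cells transiently transfected with wild-type or mutant human BGT1 (PolyFect) were plated about 24 h before assay. Three ice-cold washes followed, then scintillation counting.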

Test [7] deals with Sodium- and chloride-dependent betaine transporter (Homo sapiens, UniProt P48065, I386F). The test is described as follows: Inhibition of human BGT1 I386F mutant expressed in tsA201 cells assessed as reduction in [3H]GABA uptake after 3 mins by scintillation counting method. It is filed as cell-based. A digest of the protocol:
as §1

In test [8] the target is D(2) dopamine receptor (Homo sapiens) (UniProt P14416). The test is described as follows: Displacement of [3H]N-methylspiperone from human Dopamine receptor D2 receptor expressed in fibroblast cell membranes at 10 uM after 90 mins by scintillation counting method.
D(2) dopamine receptor (Homo sapiens), sequence (P14416 whole entry): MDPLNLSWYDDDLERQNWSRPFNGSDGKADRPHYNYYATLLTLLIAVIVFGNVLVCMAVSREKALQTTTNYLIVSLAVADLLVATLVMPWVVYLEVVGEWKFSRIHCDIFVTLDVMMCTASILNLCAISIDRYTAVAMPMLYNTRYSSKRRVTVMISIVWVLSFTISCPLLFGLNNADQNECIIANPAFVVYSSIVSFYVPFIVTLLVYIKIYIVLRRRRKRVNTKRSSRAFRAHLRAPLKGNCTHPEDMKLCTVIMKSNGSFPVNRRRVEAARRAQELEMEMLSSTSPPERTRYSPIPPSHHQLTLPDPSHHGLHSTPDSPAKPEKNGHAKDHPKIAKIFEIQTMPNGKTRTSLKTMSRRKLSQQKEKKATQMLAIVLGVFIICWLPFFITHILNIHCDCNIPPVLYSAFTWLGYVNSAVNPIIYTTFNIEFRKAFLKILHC
In test [9] the target is Sodium- and chloride-dependent betaine transporter (Homo sapiens, UniProt P48065, Y453S/Y454A). The test is described as follows: Inhibition of human BGT1 Y453S/Y454A double mutant expressed in tsA201 cells assessed as reduction in [3H]GABA uptake after 3 mins by scintillation counting method. It is filed as cell-based. In outline: as §1
Sodium- and chloride-dependent betaine transporter (Homo sapiens, UniProt P48065, Y453S/Y454A), sequence (P48065 whole entry Y453S/Y454A): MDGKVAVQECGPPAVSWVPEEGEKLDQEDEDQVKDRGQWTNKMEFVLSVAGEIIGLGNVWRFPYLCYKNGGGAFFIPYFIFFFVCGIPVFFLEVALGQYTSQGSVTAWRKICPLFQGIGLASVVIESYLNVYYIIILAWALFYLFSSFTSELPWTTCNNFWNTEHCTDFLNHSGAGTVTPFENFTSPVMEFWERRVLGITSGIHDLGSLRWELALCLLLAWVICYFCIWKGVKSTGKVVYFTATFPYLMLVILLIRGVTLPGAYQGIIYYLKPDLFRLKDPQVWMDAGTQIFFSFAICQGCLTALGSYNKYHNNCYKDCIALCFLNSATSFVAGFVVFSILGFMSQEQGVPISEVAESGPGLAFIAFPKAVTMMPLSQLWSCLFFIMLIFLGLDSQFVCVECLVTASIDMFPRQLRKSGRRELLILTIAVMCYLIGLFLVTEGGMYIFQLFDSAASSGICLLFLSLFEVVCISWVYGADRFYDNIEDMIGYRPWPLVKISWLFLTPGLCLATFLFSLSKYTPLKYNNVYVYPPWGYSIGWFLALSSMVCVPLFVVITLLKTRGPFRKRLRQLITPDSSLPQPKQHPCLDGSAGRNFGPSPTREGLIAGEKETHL
In test [10] the target is T2, Sodium- and chloride-dependent betaine transporter (Homo sapiens, UniProt P48065).
T2 sequence (P48065 whole entry): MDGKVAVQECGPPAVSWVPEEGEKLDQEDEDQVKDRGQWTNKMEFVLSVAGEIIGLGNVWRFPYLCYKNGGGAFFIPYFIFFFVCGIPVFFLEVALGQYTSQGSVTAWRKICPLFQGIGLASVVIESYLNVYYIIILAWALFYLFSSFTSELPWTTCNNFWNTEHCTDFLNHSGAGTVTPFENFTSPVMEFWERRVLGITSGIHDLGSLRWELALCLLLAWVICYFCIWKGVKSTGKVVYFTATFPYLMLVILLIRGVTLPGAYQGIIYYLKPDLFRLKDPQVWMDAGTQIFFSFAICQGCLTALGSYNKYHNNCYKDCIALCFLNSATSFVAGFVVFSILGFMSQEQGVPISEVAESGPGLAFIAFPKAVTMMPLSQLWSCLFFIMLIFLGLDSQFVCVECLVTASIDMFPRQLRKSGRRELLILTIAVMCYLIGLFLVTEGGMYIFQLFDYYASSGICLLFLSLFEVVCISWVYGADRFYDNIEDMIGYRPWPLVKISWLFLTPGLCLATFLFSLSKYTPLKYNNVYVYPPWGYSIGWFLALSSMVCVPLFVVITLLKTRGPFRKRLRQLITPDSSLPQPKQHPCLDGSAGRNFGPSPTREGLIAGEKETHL
The test can be described thus: Inhibition of human BGT1 expresses in tsA201 cells assessed as reduction in [3H]GABA uptake after 3 mins by scintillation counting method. It is filed as cell-based. A digest of the protocol: as §1

In test [11] the target is Sodium- and chloride-dependent betaine transporter (Homo sapiens, UniProt P48065, Y453A). The test is described as follows: Inhibition of human BGT1 Y453A mutant expressed in tsA201 cells assessed as reduction in [3H]GABA uptake after 3 mins by scintillation counting method. It is filed as cell-based. In outline:
as §1

The source made the active and inactive calls. No cut-off for these calls is given here. Bounds are passed on as bounds.

Sodium- and chloride-dependent betaine transporter (Homo sapiens, UniProt P48065, I386F), sequence (P48065 whole entry I386F): as the sequence (P48065 whole entry Y453S/Y454A) above, with I386F, S453Y, A454Y counted along it
5-hydroxytryptamine receptor 2B (Homo sapiens), sequence (P41595 whole entry): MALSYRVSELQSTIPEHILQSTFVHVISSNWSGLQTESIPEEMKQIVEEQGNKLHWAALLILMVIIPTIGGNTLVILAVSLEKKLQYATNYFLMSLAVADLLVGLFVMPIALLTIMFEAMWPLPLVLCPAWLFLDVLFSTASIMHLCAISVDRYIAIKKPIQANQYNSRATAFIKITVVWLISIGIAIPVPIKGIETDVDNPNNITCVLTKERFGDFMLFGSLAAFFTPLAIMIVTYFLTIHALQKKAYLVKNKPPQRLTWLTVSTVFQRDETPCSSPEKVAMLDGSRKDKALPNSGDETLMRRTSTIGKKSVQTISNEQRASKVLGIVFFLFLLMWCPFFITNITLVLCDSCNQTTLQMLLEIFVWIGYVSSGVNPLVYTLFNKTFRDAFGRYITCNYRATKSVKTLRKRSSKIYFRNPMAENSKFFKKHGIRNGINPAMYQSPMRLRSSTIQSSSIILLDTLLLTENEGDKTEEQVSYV
D(4) dopamine receptor (Homo sapiens), sequence (P21917 whole entry): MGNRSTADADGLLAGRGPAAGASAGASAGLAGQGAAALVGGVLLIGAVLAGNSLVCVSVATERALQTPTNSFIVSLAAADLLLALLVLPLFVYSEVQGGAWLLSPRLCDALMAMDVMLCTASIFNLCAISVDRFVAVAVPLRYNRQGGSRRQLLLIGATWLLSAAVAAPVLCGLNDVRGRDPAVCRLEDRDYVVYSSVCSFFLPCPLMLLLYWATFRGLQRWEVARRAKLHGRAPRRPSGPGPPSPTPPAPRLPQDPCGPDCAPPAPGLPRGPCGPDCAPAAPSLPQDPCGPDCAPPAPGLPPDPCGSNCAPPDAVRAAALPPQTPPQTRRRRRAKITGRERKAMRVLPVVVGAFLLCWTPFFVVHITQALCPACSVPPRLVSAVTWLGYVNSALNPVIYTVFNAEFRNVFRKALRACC
Sodium- and chloride-dependent betaine transporter (Homo sapiens, UniProt P48065, Y453A), sequence (P48065 whole entry Y453A): as the sequence (P48065 whole entry Y453S/Y454A) above, with S453A, A454Y counted along it
Sodium- and chloride-dependent betaine transporter (Homo sapiens, UniProt P48065, Y453S), sequence (P48065 whole entry Y453S): as the sequence (P48065 whole entry Y453S/Y454A) above, with A454Y counted along it
Sodium- and chloride-dependent GABA transporter 3, sequence (P48066 whole entry S468Y): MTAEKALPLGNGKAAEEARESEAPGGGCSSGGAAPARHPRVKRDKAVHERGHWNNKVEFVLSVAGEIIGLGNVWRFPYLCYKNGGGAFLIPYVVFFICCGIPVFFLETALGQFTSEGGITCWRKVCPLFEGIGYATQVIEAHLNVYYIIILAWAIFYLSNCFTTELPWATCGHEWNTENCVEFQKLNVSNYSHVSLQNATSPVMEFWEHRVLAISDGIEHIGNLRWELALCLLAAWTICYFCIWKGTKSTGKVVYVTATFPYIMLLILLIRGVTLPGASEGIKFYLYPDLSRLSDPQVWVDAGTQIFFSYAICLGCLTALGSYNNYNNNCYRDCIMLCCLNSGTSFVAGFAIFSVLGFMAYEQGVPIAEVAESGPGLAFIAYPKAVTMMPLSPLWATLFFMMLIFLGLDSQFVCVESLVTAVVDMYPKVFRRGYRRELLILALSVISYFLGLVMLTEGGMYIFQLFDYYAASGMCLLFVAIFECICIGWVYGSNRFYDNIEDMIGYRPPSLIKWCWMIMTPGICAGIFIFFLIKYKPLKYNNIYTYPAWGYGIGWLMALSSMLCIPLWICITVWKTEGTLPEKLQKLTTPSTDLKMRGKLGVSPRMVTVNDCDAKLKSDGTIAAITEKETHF

For the compound `O=C(NC1CCN(Cc2ccccc2)CC1)c1ccc(Cl)cc1Cl`, the inhibition result in test [1], in test [2], in test [5] and in test [8] was “Active” each time. Moreover, the IC50 was above 100 µM in [3]; above 300 µM in test [4]; 32 µM at GABA transporter 2; 19 µM in test [6]; 8 µM in test [7] (read-out: IC50); 6 µM in test [9] (read-out: IC50). Further, the IC50 in test [10] (read-out: IC50) was determined as 18 µM; in test [11], 19 µM.
On to `O=C(NC1CCN(Cc2ccccc2)CC1)c1ccc(Cl)nc1Cl`, for which the inhibition entry in test [1] was “Active”. Moreover, the inhibition entry in [2], in [5] and in test [8] was “inactive” throughout. Also, the IC50 in [3] (read-out: IC50) was above 1000 µM; in [4], above 1000 µM; at GABA transporter 2, 37 µM; in test [6] it was 25 µM; in test [7] (read-out: IC50) it was 47 µM; in [7] (read-out: pIC50 (converted)) it was 43.7 µM. In addition, the IC50 is 15 µM in [9] (read-out: IC50); 12.9 µM in test [9] (read-out: pIC50 (converted)); 44 µM in test [10] (read-out: IC50); 40.7 µM in [10] (read-out: pIC50 (converted)); 23 µM in test [11].
